The target of data set [1] is T1, Nuclear receptor subfamily 1 group I member 2 (Homo sapiens, UniProt O75469).
T1 sequence (O75469 whole entry): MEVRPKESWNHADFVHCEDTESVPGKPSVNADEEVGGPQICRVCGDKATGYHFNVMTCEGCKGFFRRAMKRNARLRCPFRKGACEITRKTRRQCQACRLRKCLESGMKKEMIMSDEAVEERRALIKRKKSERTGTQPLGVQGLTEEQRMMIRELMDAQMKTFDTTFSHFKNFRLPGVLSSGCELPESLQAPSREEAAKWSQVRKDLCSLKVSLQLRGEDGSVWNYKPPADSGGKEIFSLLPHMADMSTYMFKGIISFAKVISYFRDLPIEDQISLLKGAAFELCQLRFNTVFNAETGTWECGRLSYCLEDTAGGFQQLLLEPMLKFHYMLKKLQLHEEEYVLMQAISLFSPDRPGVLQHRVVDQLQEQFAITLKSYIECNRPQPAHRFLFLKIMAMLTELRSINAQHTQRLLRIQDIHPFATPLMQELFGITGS
As to the kind of experiment: Activity at human PXR assessed as induction of CYP3A4 activity in human hepatocytes at 1 uM relative to rifampicin. It counts as cell-based, Hepatocyte.

Data set [2] deals with T2, Nociceptin receptor (Homo sapiens, UniProt P41146). As to the kind of experiment: Displacement of [125I][Tyr14]nociceptin from human cloned NOP receptor expressed in CHO cells. Format: cell-based. For orientation: Displacement assays read how much labelled ligand stays bound in the presence of the test substance.
The target in data set [3] is T3, Mu-type opioid receptor (Homo sapiens, UniProt P35372). As to the kind of experiment: Displacement of [3H]diprenorphine from human mu opioid receptor expressed in CHO cells. It counts as cell-based.
Data set [4] addresses T2, Nociceptin receptor. As to the kind of experiment: Agonist activity at human NOP assessed as stimulation of GDP-induced [35S]GTPgammaS binding. It counts as functional. The procedure, abridged: (§1)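 Functional agonism measured as enhancement of [35S]GTPγS binding in the presence of GDP, using membranes from cells transfected with the receptor. Values are means of 2–3 experiments.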
On the technique in general: GTPγS is a poorly hydrolysed GTP analogue; its binding reports G protein activation.

The target of data set [5] is T3, Mu-type opioid receptor. As to the kind of experiment: Agonist activity at human mu opioid assessed as stimulation of GDP-induced [35S]GTPgammaS binding. It counts as functional. In outline:
as §1

Data set [6] concerns the target T3, Mu-type opioid receptor. As to the kind of experiment: Binding affinity to human mu opioid assessed as stimulation of GDP-induced [35S]GTPgammaS binding at 10 uM. It counts as functional. In outline: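 Agonist function read as enhancement of [35S]GTPγS binding to receptor-expressing membranes in the presence of GDP. Percent stimulation is given at 10 µM test compound. Values are means of at least 2–3 experiments.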

This is an account of results in ChEMBL document CHEMBL1138606, “The discovery of tropane derivatives as nociceptin receptor ligands for the management of cough and anxiety” (Bioorg Med Chem Lett, 2009).

T3 sequence (P35372 whole entry): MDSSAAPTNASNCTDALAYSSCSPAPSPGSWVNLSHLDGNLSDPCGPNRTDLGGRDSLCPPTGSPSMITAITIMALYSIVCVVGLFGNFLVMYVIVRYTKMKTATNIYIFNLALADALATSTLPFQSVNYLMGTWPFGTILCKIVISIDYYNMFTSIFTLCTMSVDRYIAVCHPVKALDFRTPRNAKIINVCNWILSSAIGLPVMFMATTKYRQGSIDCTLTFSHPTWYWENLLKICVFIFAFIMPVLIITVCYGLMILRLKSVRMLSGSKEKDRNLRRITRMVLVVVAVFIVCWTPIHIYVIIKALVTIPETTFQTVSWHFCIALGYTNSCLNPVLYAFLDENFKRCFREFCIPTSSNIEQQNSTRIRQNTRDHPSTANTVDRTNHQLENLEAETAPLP
T2 sequence (P41146 whole entry): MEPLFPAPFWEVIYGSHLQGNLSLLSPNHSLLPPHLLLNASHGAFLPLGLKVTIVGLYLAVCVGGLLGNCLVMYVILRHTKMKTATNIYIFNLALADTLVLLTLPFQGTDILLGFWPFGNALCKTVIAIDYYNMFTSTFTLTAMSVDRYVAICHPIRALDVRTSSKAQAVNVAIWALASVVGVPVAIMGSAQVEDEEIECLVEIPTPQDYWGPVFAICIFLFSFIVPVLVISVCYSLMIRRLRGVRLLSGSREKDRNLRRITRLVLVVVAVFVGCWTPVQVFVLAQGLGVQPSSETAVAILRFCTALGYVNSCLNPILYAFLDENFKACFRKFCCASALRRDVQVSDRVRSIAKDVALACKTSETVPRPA

Turning to `COCCNC(=O)C1(c2ccccc2)CC2CCC(C1)N2C(c1ccccc1Cl)c1ccccc1Cl` (centres undefined), in data set [1], the Ratio was determined as 2.35. Moreover, the Ki on Nociceptin receptor [2] came to 8.2 nM; at Mu-type opioid receptor [3], 60 nM.

As to `Cc1ccc(C(c2ccccc2Cl)N2C3CCC2CC(O)(c2ccncn2)C3)c(Cl)c1` (centres undefined), the half-maximal effective concentration (EC50) on Nociceptin receptor [4] was 50 nM; on Mu-type opioid receptor [5], 1690 nM. Also, the inhibitory constant (Ki) at Nociceptin receptor [2] was 5.2 nM; at Mu-type opioid receptor [3] it was 535 nM.

As to `Clc1ccccc1C(c1ccccc1Cl)N1C2CCC1CC(c1ccccc1)(c1nc[nH]n1)C2` (centres undefined), the figures for the inhibition constant (Ki) at Nociceptin receptor [2] and at Mu-type opioid receptor [3] were 5.3 nM and 100 nM, respectively.

As for `CC(O)CNC(=O)C1(c2ccccc2)CC2CCC(C1)N2C(c1ccccc1Cl)c1ccccc1Cl` (centres undefined), the Ratio in data set [1] is given as 2.38. The Ki at Nociceptin receptor [2] is 11 nM; at Mu-type opioid receptor [3], 57 nM.

`NC1(c2ccccc2)CC2CCC(C1)N2C(c1ccccc1Cl)c1ccccc1Cl` (centres undefined): the EC50 on Nociceptin receptor [4] came out at 76 nM; on Mu-type opioid receptor [5], 4520 nM. In addition, the Ki was found to be 4 nM at Nociceptin receptor [2] and 458 nM on Mu-type opioid receptor [3].

In the case of `Cc1ccc(C(c2ccccc2Cl)N2C3CCC2CC(O)(C2CCCC2)C3)c(Cl)c1` (centres undefined), the results for the EC50 on Nociceptin receptor [4] and at Mu-type opioid receptor [5] were 16 nM and 709 nM, respectively. In addition, the figures for the Ki on Nociceptin receptor [2] and at Mu-type opioid receptor [3] were 1.9 nM and 104 nM, respectively.

Regarding `NC(=O)C1(c2ccc(Cl)cc2)CC2CCC(C1)N2C(c1ccccc1Cl)c1ccccc1Cl` (centres undefined), in data set [1], the Ratio is 0.05. Besides, the inhibitory constant (Ki) at Nociceptin receptor [2] is 31 nM; on Mu-type opioid receptor [3], 55 nM.

`OC1(c2cccnn2)CC2CCC(C1)N2C(c1ccccc1Cl)c1ccccc1Cl` (stereo in doubt; 12c) returned an inhibitory constant (Ki) on Nociceptin receptor [2] of 3760 nM.

For the molecule `COc1ccc(C2(C(N)=O)CC3CCC(C2)N3C(c2ccccc2Cl)c2ccccc2Cl)cc1` (centres undefined), the Ratio in data set [1] is given as 0.06. Besides, the figures for the Ki at Nociceptin receptor [2] and at Mu-type opioid receptor [3] were 22 nM and 59 nM, respectively.

Consider `NC(=O)C1(c2ccc(OC(F)(F)F)cc2)CC2CCC(C1)N2C(c1ccccc1Cl)c1ccccc1Cl` (centres undefined), for which, in data set [1], the Ratio was 0.1. This molecule also registered an inhibitory constant (Ki) on Nociceptin receptor [2] of 285 nM.

Take `Cc1ccc(C(c2ccccc2Cl)N2C3CCC2CC(O)(C2=NCCCN2)C3)c(Cl)c1` (centres undefined): the Activity on Mu-type opioid receptor [6] was found to be 29%. For the same molecule, on Nociceptin receptor [4], the EC50 came to 62 nM. The Ki is 3 nM on Nociceptin receptor [2] and 622 nM at Mu-type opioid receptor [3].

Take `OC1(c2cccnc2)CC2CCC(C1)N2C(c1ccccc1Cl)c1ccccc1Cl` (centres undefined): the inhibition constant Ki on Nociceptin receptor [2] was 3 nM; on Mu-type opioid receptor [3], 42 nM.

The molecule `N#CC1(c2ccccc2)CC2CCC(C1)N2C(c1ccccc1Cl)c1ccccc1Cl` (centres undefined) displayed a Ki at Nociceptin receptor [2] of 100 nM.

With `C[C@H]1CN(C(c2ccccc2)c2ccccc2)CC[C@@]1(O)c1ccccc1`, on Nociceptin receptor [2], the Ki came to 1570 nM.

Take `OC1(c2cncs2)CC2CCC(C1)N2C(c1ccccc1Cl)c1ccccc1Cl` (stereo in doubt; 11b): the inhibition constant (Ki) is 19 nM at Nociceptin receptor [2] and 1490 nM on Mu-type opioid receptor [3].

Turning to `OC1(c2cncs2)CC2CCC(C1)N2C(c1ccccc1Cl)c1ccccc1Cl` (stereo in doubt; 12b), affinity at Nociceptin receptor [2] was put at a Ki of 3000 nM.

Take `O=C(O)C1(c2ccccc2)CC2CCC(C1)N2C(c1ccccc1Cl)c1ccccc1Cl` (centres undefined): the Ki worked out at 3 nM on Nociceptin receptor [2] and 123 nM on Mu-type opioid receptor [3].

Regarding `Cc1ccc(C(c2ccccc2Cl)N2C3CCC2CC(O)(C2CCNC2=O)C3)c(Cl)c1` (centres undefined), the Activity on Mu-type opioid receptor [6] came to 60%. On Nociceptin receptor [4], the EC50 came to 48 nM. For the same molecule, the Ki on Nociceptin receptor [2] came to 3.6 nM; at Mu-type opioid receptor [3] it was 781 nM.

`COc1ccc(CC2(O)CC3CCC(C2)N3C(c2ccccc2Cl)c2ccc(C)cc2Cl)nc1` (centres undefined): on Mu-type opioid receptor [6], the Activity was 31%. Besides, the EC50 on Nociceptin receptor [4] worked out at 90 nM. The Ki on Nociceptin receptor [2] was found to be 13 nM; on Mu-type opioid receptor [3] it was 384 nM.

As to `CC(C)NC(=O)C1(c2ccccc2)CC2CCC(C1)N2C(c1ccccc1Cl)c1ccccc1Cl` (centres undefined), the Ratio in data set [1] worked out at 2.21. Moreover, the inhibition constant (Ki) at Nociceptin receptor [2] stood at 10 nM; at Mu-type opioid receptor [3] it was 333 nM.

On to `CNC(=O)C1(c2ccccc2)CC2CCC(C1)N2C(c1ccccc1Cl)c1ccccc1Cl` (centres undefined), for which, in data set [1], the Ratio came out at 1.29. The inhibitory constant (Ki) is 4.9 nM on Nociceptin receptor [2] and 50 nM on Mu-type opioid receptor [3].

Regarding `OC1(c2cccnn2)CC2CCC(C1)N2C(c1ccccc1Cl)c1ccccc1Cl` (stereo in doubt; 11c), the inhibitory constant (Ki) turned out to be 10 nM on Nociceptin receptor [2] and 470 nM on Mu-type opioid receptor [3].

Regarding `CCNC(=O)C1(c2ccccc2)CC2CCC(C1)N2C(c1ccccc1Cl)c1ccccc1Cl` (centres undefined), the Ratio in data set [1] worked out at 1.49. The results for the inhibitory constant (Ki) at Nociceptin receptor [2] and at Mu-type opioid receptor [3] were 7 nM and 215 nM, respectively.

Take `NC(=O)c1ccc(C2(C(N)=O)CC3CCC(C2)N3C(c2ccccc2Cl)c2ccccc2Cl)cc1` (centres undefined): the Ratio in data set [1] was 0.05. The same molecule returned a Ki on Nociceptin receptor [2] of 678 nM.

On to `FCC1(c2ccccc2)CC2CCC(C1)N2C(c1ccccc1Cl)c1ccccc1Cl` (centres undefined), for which the inhibition constant Ki on Nociceptin receptor [2] worked out at 3150 nM.

In turn, `OC1CC2CCC(C1)N2C(c1ccccc1Cl)c1ccccc1Cl` (stereo in doubt; 11a) registered an inhibition constant (Ki) on Nociceptin receptor [2] of 198 nM.

Take `O=C(NC1(c2ccccc2)CC2CCC(C1)N2C(c1ccccc1Cl)c1ccccc1Cl)C1CC1` (centres undefined): the Activity at Mu-type opioid receptor [6] is 25%. For the same molecule, the EC50 on Nociceptin receptor [4] turned out to be 35 nM. The Ki was 11 nM at Nociceptin receptor [2] and 996 nM on Mu-type opioid receptor [3].

For `Cc1ccnc(C2(O)C3CCC2CN(C(c2ccccc2Cl)c2ccccc2Cl)C3)c1` (centres undefined), the inhibition constant (Ki) at Nociceptin receptor [2] turned out to be 385 nM; at Mu-type opioid receptor [3], 3590 nM.

Consider `O/N=C/C1(c2ccccc2)CC2CCC(C1)N2C(c1ccccc1Cl)c1ccccc1Cl` (centres undefined), for which the Activity on Mu-type opioid receptor [6] was found to be 29%. Further, the 50% effective concentration (EC50) at Nociceptin receptor [4] was 107 nM. Besides, the Ki at Nociceptin receptor [2] was found to be 20 nM; on Mu-type opioid receptor [3], 601 nM.

`Cc1ccc(C(c2ccccc2Cl)N2C3CCC2CC(O)(c2cccc(F)c2)C3)c(Cl)c1` (centres undefined): the EC50 at Nociceptin receptor [4] came to 16 nM; at Mu-type opioid receptor [5] it was 894 nM. Besides, the inhibitory constant (Ki) on Nociceptin receptor [2] is 2.7 nM; on Mu-type opioid receptor [3], 57 nM.

Take `NC(=O)C1(c2ccc(Br)cc2)CC2CCC(C1)N2C(c1ccccc1Cl)c1ccccc1Cl` (centres undefined): the Ratio in data set [1] is on record as 0.05. Besides, the Ki on Nociceptin receptor [2] stood at 40 nM.

In the case of `OC1(c2cccnc2)C2CCC1CN(C(c1ccccc1Cl)c1ccccc1Cl)C2` (centres undefined), the Ki on Nociceptin receptor [2] was 908 nM; on Mu-type opioid receptor [3], 7260 nM.

`CNC(=O)NC1(c2ccccc2)CC2CCC(C1)N2C(c1ccccc1Cl)c1ccccc1Cl` (centres undefined): the Ki on Nociceptin receptor [2] came out at 2 nM; at Mu-type opioid receptor [3], 27 nM.

As for `OCC1(c2ccccc2)CC2CCC(C1)N2C(c1ccccc1Cl)c1ccccc1Cl` (centres undefined), the EC50 is 136 nM on Nociceptin receptor [4] and 2140 nM on Mu-type opioid receptor [5]. For the same molecule, the inhibitory constant (Ki) on Nociceptin receptor [2] was 6 nM; at Mu-type opioid receptor [3], 627 nM.

On to `Cc1ccnc(C2(O)CC3CCC(C2)N3C(c2ccccc2Cl)c2ccc(C)cc2Cl)c1` (centres undefined), for which the Ki on Nociceptin receptor [2] is 7.3 nM; on Mu-type opioid receptor [3], 708 nM.

As to `COC(=O)NC1(c2ccccc2)CC2CCC(C1)N2C(c1ccccc1Cl)c1ccccc1Cl` (centres undefined), the EC50 came to 54 nM at Nociceptin receptor [4] and 782 nM on Mu-type opioid receptor [5]. Besides, the Ki on Nociceptin receptor [2] is 6 nM; on Mu-type opioid receptor [3] it was 576 nM.

On to `Cc1ccc(C(c2ccccc2Cl)N2C3CCC2CC(O)(CCCO)C3)c(Cl)c1` (centres undefined), for which the inhibition constant (Ki) on Nociceptin receptor [2] amounted to 7.4 nM; on Mu-type opioid receptor [3], 306 nM.

With `Cc1ccc(C(c2ccccc2Cl)N2C3CCC2CC(O)(C2CCCN2Cc2ccccc2)C3)c(Cl)c1` (centres undefined), the Ki on Nociceptin receptor [2] worked out at 14 nM; at Mu-type opioid receptor [3], 1550 nM.

For the molecule `COC1(c2ccccc2)CC2CCC(C1)N2C(c1ccccc1Cl)c1ccccc1Cl` (centres undefined), the EC50 worked out at 50 nM at Nociceptin receptor [4] and 545 nM at Mu-type opioid receptor [5]. The Ki on Nociceptin receptor [2] worked out at 8 nM; at Mu-type opioid receptor [3] it was 636 nM.

`OC1CC2CCC(C1)N2C(c1ccccc1Cl)c1ccccc1Cl` (stereo in doubt; 12a) came in with an inhibitory constant (Ki) at Nociceptin receptor [2] of 1090 nM.

By Ki is commonly meant a dissociation constant, usually derived from enzyme kinetics or from competition with a known ligand. A lower Ki goes with a stronger hold on the target. By EC50 is commonly meant the concentration that produces a half-maximal response.
